Measured values as given in publication PMC4201343 (ACS Chemical Biology, 2014).
Changes are numbered by the printed parent chain. “Also recorded” adds a separate entry of the source.

What was measured:
HCV NS3h [1] = biological target: T1, HCV NS3h (Hepatitis C virus genotype 1b, UniProt Q9WMX2); experiment: FP-based binding assay, NS3h displacement from Cy5-dT15 DNA; design: species or system hepatitis C virus genotype 1b (con1); settings: for NS3h (% I): percent inhibition of NS3h binding to Cy5-dT15: 100 μM of each compound, 100 µM
T1 sequence (Q9WMX2 1190-1657 limits assumed): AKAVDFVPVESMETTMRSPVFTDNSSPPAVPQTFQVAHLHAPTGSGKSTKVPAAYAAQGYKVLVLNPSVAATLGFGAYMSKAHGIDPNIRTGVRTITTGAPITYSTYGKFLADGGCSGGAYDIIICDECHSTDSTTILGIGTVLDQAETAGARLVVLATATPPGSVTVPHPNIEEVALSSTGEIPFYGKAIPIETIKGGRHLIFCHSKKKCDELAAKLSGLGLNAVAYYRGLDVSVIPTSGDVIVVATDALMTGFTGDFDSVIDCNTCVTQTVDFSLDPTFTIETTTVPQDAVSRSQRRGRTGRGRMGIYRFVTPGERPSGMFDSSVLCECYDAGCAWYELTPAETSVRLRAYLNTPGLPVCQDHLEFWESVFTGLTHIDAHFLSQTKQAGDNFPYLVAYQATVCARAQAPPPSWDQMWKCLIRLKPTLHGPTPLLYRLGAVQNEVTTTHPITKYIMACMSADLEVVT
How it was run: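 Fluorescence polarization with Cy5-dT15 and NS3h: excitation 635 nm; parallel and perpendicular emission read at 667 nm; G-factor taken from probe-only wells. % inhibition normalized to DMSO-only (negative) and 200 nM dT20 or 100 μM primuline (positive) controls. Single-point tests at 100 μM. IC50 is the concentration displacing 50% of NS3h from DNA. Reversibility: 10 μM NS3h preincubated 1 h with test compound, then diluted 100–100 000-fold into Cy5-dT15 and compared with untreated controls.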

HCV NS3h [2] = biological target: T1, HCV NS3h; experiment: FP-based binding assay, NS3h displacement from Cy5-rU15 RNA; design: species or system hepatitis C virus genotype 1b (con1); settings: IC50 RNA (Cy5-rU15–NS3h complex, RNA:NS3h binding), Figures 1C and 7B titration
How it was run: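 Con1 NS3h bound to 5′-Cy5-labelled rU15 RNA was titrated with test compound. Polarisation was read with excitation 635 nm and emission 667 nm, G-factor from probe-only wells. Values were normalised to DMSO and positive controls and fit to a concentration–response equation (n = 3). IC50 is the concentration reducing complex polarisation by 50%.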

E. coli SSB = E. coli SSB (Escherichia coli, UniProt P0AGE0); experiment: FP-based binding assay with SSB in place of NS3h
How it was run: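 Fluorescence polarisation assay with E. coli SSB in place of NS3h, using Cy5-dT15 (or Cy5-rU15 for titrations). Screen compounds were pin-transferred to 100 μM final, 1% DMSO. Excitation 635 nm, emission 667 nm; G-factor from probe-only wells. Percent inhibition was normalised to DMSO and to unlabeled dT20 or 100 μM primuline controls.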

NS3h helicase = biological target: T2, NS3h helicase (Hepatitis C virus genotype 1b, UniProt Q9WMX2); experiment: Molecular beacon-based helicase; format: biochemical, hepatitis C virus genotype 1b (con1); settings: IC50 Helicase (DNA unwinding), Figure 7B, no DTT
T2 sequence (Q9WMX2 1190-1657 limits assumed): T1 sequence (Q9WMX2 1190-1657 limits assumed)

NS3 ATPase = biological target: T3, NS3 ATPase (Hepatitis C virus genotype 1b, UniProt Q9WMX2); experiment: ATPase assay; format: biochemical, hepatitis C virus genotype 1b (con1); settings: Figure 7B
T3 sequence (Q9WMX2 1190-1657 limits assumed): T1 sequence (Q9WMX2 1190-1657 limits assumed)

[3] = biological target: NS3 protease (scNS3-NS4A) (Hepatitis C virus, UniProt Q9WMX2); experiment: Protease assay; format: biochemical; settings: even at the highest concentrations tested
How it was run: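 Full-length single-chain NS3-4A at 10 nM, in kit HCV protease buffer without DTT with 5% DMSO, cleaving a 5-carboxyfluorescein-labelled peptide substrate; fluorescence read at 520 nm. Test compound was run as a 7-point two-fold dilution series from 100 μM, in duplicate.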

NS3h = biological target: T4, NS3h (Hepatitis C virus genotype 1b, UniProt Q9WMX2); experiment: ESI mass spectrometry of ebselen-treated NS3h; design: species or system hepatitis C virus genotype 1b (con1); settings: 100 μM ebselen, 1 h, RT
T4 sequence (Q9WMX2 1190-1657 limits assumed): T1 sequence (Q9WMX2 1190-1657 limits assumed)
How it was run: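 Con1 NS3h was incubated 1 h at RT with 100 μM test compound in 10 mM ammonium acetate pH 7.5, 1% DMSO. It was dialysed against 10 mM ammonium acetate (three changes) and diluted to 0.15 mg/mL in 50:50 acetonitrile/water, 0.2% formic acid. Nano-ESI Q-TOF, positive mode, 3 kV, 0.7 μL/min, 10 min acquisition, compared with untreated and DMSO-treated protein.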

NS3h_1b(con1) C279S = biological target: T5, NS3h_1b(con1) C279S (Hepatitis C virus genotype 1b, UniProt Q9WMX2, C1305S); experiment: DNA binding, ATP hydrolysis and DNA unwinding assays with C279S NS3h; format: biochemical, hepatitis C virus genotype 1b (con1); settings: DNA binding, ATP hydrolysis, DNA unwinding
T5 sequence (Q9WMX2 1190-1657 C1305S limits assumed): T1 sequence (Q9WMX2 1190-1657 limits assumed) with C116S

NS3h_1b(con1) C289S = biological target: T6, NS3h_1b(con1) C289S (Hepatitis C virus genotype 1b, UniProt Q9WMX2, C1315S); experiment: DNA binding, ATP hydrolysis and DNA unwinding assays with C289S NS3h; format: biochemical, hepatitis C virus genotype 1b (con1); settings: DNA binding, ATP hydrolysis, DNA unwinding
T6 sequence (Q9WMX2 1190-1657 C1315S limits assumed): T1 sequence (Q9WMX2 1190-1657 limits assumed) with C126S

[4] = test system: HCV genotype 2a isolate (JFH1); settings: 20 μM of each compound; ref Gastaminza et al.[9]; cited from earlier work

Sequence of E. coli SSB (P0AGE0 2-178 limits assumed): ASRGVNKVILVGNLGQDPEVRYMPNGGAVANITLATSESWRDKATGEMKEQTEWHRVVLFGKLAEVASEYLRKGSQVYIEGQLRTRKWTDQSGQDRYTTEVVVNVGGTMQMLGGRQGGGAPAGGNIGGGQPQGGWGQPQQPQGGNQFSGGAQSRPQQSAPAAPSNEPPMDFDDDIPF

Q: Which results are given for `O=c1c2ccccc2[se]n1-c1ccccc1` [Ebselen, 2-phenyl-1,2-benzisoselenazol-3(2H)-one]?
A: reversibility of NS3h inhibition (HCV NS3h [1]; 10 μM NS3h treated with 10 μM ebselen for 1 h, then diluted to <0.1 μM ebselen): reversible; NS3h (% I): percent inhibition of NS3h binding to Cy5-dT15 (HCV NS3h [1]): 99%; NS3h (% I): percent inhibition of NS3h binding to Cy5-dT15 (HCV NS3h [1]; listed as ebselen): more than 50%; IC50 (HCV NS3h [1]; IC50 DNA (Cy5-dT15–NS3h complex), Figure 1C titration, n = 3): ~1000 nM; reversibility of NS3h inhibition (HCV NS3h [1]; NS3h incubated with 100 μM ebselen, then dialysis): irreversible; IC50 (HCV NS3h [2]): ~1000 nM; effect on SSB binding to DNA or RNA (E. coli SSB; Cy5-dT15 or Cy5-rU15, Figure 1D titration): no effect; also recorded: did not inhibit; inhibition at 100 µM (E. coli SSB; read-out: SSB (% I): percent inhibition of SSB binding to Cy5-dT15): 3%; IC50 (NS3h helicase): ~1000 nM; IC50 (NS3 ATPase): ~1000 nM; effect on NS3 protease activity (peptide cleavage by full-length NS3) [3]: no effect; number of ebselens bound to NS3h (covalent adducts) (NS3h): 14; sensitivity to ebselen inhibition compared with wild type (NS3h_1b(con1) C279S): neither protein was more or less sensitive; sensitivity to ebselen inhibition compared with wild type (NS3h_1b(con1) C289S): neither protein was more or less sensitive; HCV (% I): percent inhibition of HCV replication in cells [4]: 83%
